In one test the test system is Pneumocystis carinii. Briefly: Antileishmanial activity against Pneumocystis carinii. In kind it is functional, organism-based.
For test [1], the system named is Trypanosoma brucei rhodesiense. Briefly: […] rhodesiense STIB 900 after 3 days. In kind it is functional, organism-based. To be noted: STIB 900, 72 h. An outline of the steps: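 Bloodstream-form trypomastigotes, 8×10^3 per well in 100 μl medium, 96-well plates. Incubated 3 days, then resazurin added and fluorescence read after a further 24 h at 37 °C to gauge parasite growth. IC50 reported.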

For the next test, the system named is Leishmania donovani. Briefly: Antileishmanial activity against Leishmania donovani by Alamar blue assay. In kind it is functional, organism-based. An outline of the steps: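 L. donovani promastigotes at 2×10^6 cells/ml, 96-well format. Compounds dissolved in DMSO (2 mg ml⁻¹ stock), diluted in culture medium to final concentrations; matching DMSO dilutions as controls. Incubation 72 h at 26 °C; growth read by Alamar blue.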

For another test, the system named is Vero. Briefly: Cytotoxicity against african green monkey Vero cells by neutral red assay. In kind it is cell-based. Conditions: Chlorocebus sabaeus.

As a reminder, the IC50 is the concentration that inhibits the measured activity by half. In general, IC90 refers to the concentration at which the effect reaches the 90% level.

Consider `c1ccc2[nH]c(-c3ccc(OCCCCCCCOc4ccc(-c5nc6ccccc6[nH]5)cc4)cc3)nc2c1`, for which the IC50 with Pneumocystis carinii was over 100 µM; in test [1] it was over 60 µM; in the test on Leishmania donovani, 13.6 µM; in the test on Vero, 46.1 µM. Moreover, the IC90 in the test with Leishmania donovani was found to be 56.2 µM.
The corresponding values for `c1ccc2[nH]c(-c3ccc(OCCCCCCOc4ccc(-c5nc6ccccc6[nH]5)cc4)cc3)nc2c1` are over 100 µM, over 60 µM, 11.8 µM, 27.9 µM and 53.8 µM.
Taken in the same sequence, the figures for `c1ccc2[nH]c(-c3ccc(OCCCCCOc4ccc(-c5nc6ccccc6[nH]5)cc4)cc3)nc2c1` were 54.1 µM, over 60 µM, 1.4 µM, 28.7 µM and 3.1 µM.
Take `c1cc(OCCCCCOc2cccc(-c3nc4ccccc4[nH]3)c2)cc(-c2nc3ccccc3[nH]2)c1`: the IC50 was 5.2 µM in the test on Pneumocystis carinii, 0.85 µM in test [1], 10.3 µM with Leishmania donovani and 12.3 µM in the test on Vero. In addition, in the test with Leishmania donovani, the IC90 amounted to 45.1 µM.
The corresponding values for `c1ccc2[nH]c(-c3ccc(OCCCOc4ccc(-c5nc6ccccc6[nH]5)cc4)cc3)nc2c1` are 10.2 µM, over 60 µM, 1.5 µM, 27.2 µM and 3.3 µM.
On to `c1ccc2[nH]c(-c3ccc(OCCCCOc4ccc(-c5nc6ccccc6[nH]5)cc4)cc3)nc2c1`, for which the IC50 with Pneumocystis carinii was 169 µM; in test [1] it was over 60 µM; in the test with Leishmania donovani, 4.9 µM; with Vero, over 100 µM. Moreover, the IC90 in the test with Leishmania donovani is 12.9 µM.
On to `N=C(N)c1ccc(OCCCCCOc2ccc(C(=N)N)cc2)cc1` [PENTAMIDINE], for which the IC50 in test [1] was 0.05 µM; with Vero, over 100 µM. In addition, in the test on Leishmania donovani, the IC90 is 9.8 µM.

(Values after ChEMBL document CHEMBL1144783, “Novel bisbenzimidazoles with antileishmanial effectiveness” (Bioorg Med Chem Lett, 2008).)
